Calls of active or inactive are those of the source. The calls are words filed in the database; no cut-off is given here.
What was measured:
Homo sapiens [1] = organism: Homo sapiens; test: Immunostimulatory activity in human pDC assessed as induction of IFNalpha at 100 ug/ml after 24 hrs; type: functional
How it was run: (§1)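 Human pDCs plated at 1 × 10^6 cells/mL; compounds in PBS added, 37 °C for 24 h; supernatant cytokines/chemokines by human Luminex multiplex kit.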

PBMC [2] = test: Immunomodulatory activity in human PBMC assessed as induction of IL10 after 24 hrs; type: functional, cell-based
How it was run: (§2)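 Human PBMCs plated at 5 × 10^6 cells/mL; compounds dissolved in PBS added at various concentrations, 37 °C for 24 h. Supernatant cytokines/chemokines quantified with human Luminex multiplex kit.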

[3] = molecular target: T1, Toll-like receptor 7 (Homo sapiens) (UniProt Q9NYK1); test: Activation of human TLR7 expressed in HEK293XL assessed as fold induction of NF-kappaB activity at 50 ug/ml after 18 hrs by reporter gene assay relative to control
T1 sequence (whole entry): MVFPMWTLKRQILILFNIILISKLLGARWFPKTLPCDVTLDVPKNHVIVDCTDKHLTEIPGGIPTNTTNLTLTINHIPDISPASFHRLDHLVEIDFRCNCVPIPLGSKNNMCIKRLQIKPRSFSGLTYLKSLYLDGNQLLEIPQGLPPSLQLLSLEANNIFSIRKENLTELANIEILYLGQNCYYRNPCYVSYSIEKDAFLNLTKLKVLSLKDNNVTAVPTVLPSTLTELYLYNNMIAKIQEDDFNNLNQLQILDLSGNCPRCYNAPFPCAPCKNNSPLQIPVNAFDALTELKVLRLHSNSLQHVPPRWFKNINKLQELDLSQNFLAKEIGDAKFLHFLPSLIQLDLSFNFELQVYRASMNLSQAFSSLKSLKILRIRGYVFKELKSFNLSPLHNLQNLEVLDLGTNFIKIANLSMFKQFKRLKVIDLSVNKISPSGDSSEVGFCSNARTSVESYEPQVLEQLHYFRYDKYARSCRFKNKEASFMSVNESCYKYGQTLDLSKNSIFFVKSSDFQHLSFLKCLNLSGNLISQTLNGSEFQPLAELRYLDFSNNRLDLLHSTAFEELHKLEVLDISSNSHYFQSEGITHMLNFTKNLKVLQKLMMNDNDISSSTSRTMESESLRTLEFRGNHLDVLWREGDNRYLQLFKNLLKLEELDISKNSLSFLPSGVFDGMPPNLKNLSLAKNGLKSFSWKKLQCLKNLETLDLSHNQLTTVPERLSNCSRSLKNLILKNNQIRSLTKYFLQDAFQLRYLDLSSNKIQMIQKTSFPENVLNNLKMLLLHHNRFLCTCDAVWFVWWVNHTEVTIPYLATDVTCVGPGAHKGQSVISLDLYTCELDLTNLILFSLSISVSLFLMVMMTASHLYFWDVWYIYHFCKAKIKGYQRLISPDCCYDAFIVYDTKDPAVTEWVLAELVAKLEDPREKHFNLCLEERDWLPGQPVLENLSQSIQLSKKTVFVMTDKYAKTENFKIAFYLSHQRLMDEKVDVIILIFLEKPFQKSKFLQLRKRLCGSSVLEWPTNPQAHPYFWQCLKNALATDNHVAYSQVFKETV
How it was run: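 HEK293 cells stably expressing human TLR7 or TLR8, transiently transfected with SEAP reporter plasmid; medium replaced, SIMRA compounds added, 18 h incubation. Supernatant SEAP measured by QuantiBlue; expressed as fold increase in NF-κB activity over PBS control. Tabulated data at 50 μg/mL, representative of three independent experiments.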

Homo sapiens [4] = organism: Homo sapiens; test: Immunostimulatory activity in human mDC assessed as induction of IFNalpha at 100 ug/ml after 24 hrs; type: functional
How it was run: (§3)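 Human mDCs isolated from PBMCs by CD19+ B-cell depletion then BDCA1 positive selection; plated at 1 × 10^6 cells/mL, compounds in PBS, 37 °C for 24 h; supernatant cytokines by human Luminex multiplex. Representative of four independent experiments.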

PBMC [5] = test: Immunomodulatory activity in human PBMC assessed as induction of MCP1 after 24 hrs; type: functional, cell-based; how it was run: as §2
Homo sapiens [6] = organism: Homo sapiens; test: Immunostimulatory activity in human mDC assessed as induction of IL6 at 100 ug/ml after 24 hrs; type: functional; how it was run: as §3
PBMC [7] = test: Immunomodulatory activity in human PBMC assessed as induction of TNFalpha after 24 hrs; type: functional, cell-based; how it was run: as §2
PBMC [8] = test: Immunomodulatory activity in human PBMC assessed as induction of MCP1 at 50 ug/ml after 24 hrs; type: functional, cell-based; how it was run: as §2
PBMC [9] = test: Immunomodulatory activity in human PBMC assessed as induction of IFNalpha after 24 hrs; type: functional, cell-based; how it was run: as §2
PBMC [10] = test: Immunomodulatory activity in human PBMC assessed as induction of IFNalpha at 50 ug/ml after 24 hrs; type: functional, cell-based; how it was run: as §2
PBMC [11] = test: Immunomodulatory activity in human PBMC assessed as induction of MIP1alpha at 50 ug/ml after 24 hrs; type: functional, cell-based; how it was run: as §2
Homo sapiens [12] = organism: Homo sapiens; test: Immunostimulatory activity in human mDC assessed as induction of IP10 at 100 ug/ml after 24 hrs; type: functional; how it was run: as §3
PBMC [13] = test: Immunomodulatory activity in human PBMC assessed as induction of IP10 at 50 ug/ml after 24 hrs; type: functional, cell-based; how it was run: as §2
Homo sapiens [14] = organism: Homo sapiens; test: Ratio of human TLR7 activity to human TLR8 activity
How it was run: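 TLR7/TLR8 ratio computed from fold NF-κB (SEAP reporter) activation in HEK293 cells stably expressing human TLR7 versus TLR8, compounds at 50 μg/mL, 18 h exposure; representative of three independent experiments.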

PBMC [15] = test: Immunomodulatory activity in human PBMC assessed as induction of MIP1beta at 50 ug/ml after 24 hrs; type: functional, cell-based; how it was run: as §2
PBMC [16] = test: Immunomodulatory activity in human PBMC assessed as induction of TNFalpha at 50 ug/ml after 24 hrs; type: functional, cell-based; how it was run: as §2
PBMC [17] = test: Immunomodulatory activity in human PBMC assessed as induction of IL12 at 50 ug/ml after 24 hrs; type: functional, cell-based; how it was run: as §2
Homo sapiens [18] = organism: Homo sapiens; test: Immunostimulatory activity in human pDC assessed as induction of IL6 at 100 ug/ml after 24 hrs; type: functional; how it was run: as §1
Homo sapiens [19] = organism: Homo sapiens; test: Immunostimulatory activity in human mDC assessed as induction of IL12 at 100 ug/ml after 24 hrs; type: functional; how it was run: as §3
Mus musculus = test: Immunomodulatory activity in C57BL/6 mouse assessed as induction of IL12 release at 25 mg/kg, sc after 2 hrs by ELISA; type: functional, organism-based; design: dose 25 mg/kg
How it was run: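 Female C57BL/6 wild-type mice, 5–8 weeks old, n=3; compounds given subcutaneously at 10 or 25 mg/kg. Retro-orbital blood at 2 h; serum cytokines by mouse Luminex multiplex or IL-12 ELISA.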

PBMC [20] = test: Immunomodulatory activity in human PBMC assessed as induction of IL1-beta at 50 ug/ml after 24 hrs; type: functional, cell-based; how it was run: as §2
PBMC [21] = test: Immunomodulatory activity in human PBMC assessed as induction of IL6 at 50 ug/ml after 24 hrs; type: functional, cell-based; how it was run: as §2
PBMC [22] = test: Immunomodulatory activity in human PBMC assessed as induction of MIP1beta after 24 hrs; type: functional, cell-based; how it was run: as §2
Homo sapiens [23] = organism: Homo sapiens; test: Immunostimulatory activity in human pDC assessed as induction of IP10 at 100 ug/ml after 24 hrs; type: functional; how it was run: as §1
Homo sapiens [24] = organism: Homo sapiens; test: Immunostimulatory activity in human mDC assessed as induction of TNFalpha at 100 ug/ml after 24 hrs; type: functional; how it was run: as §3

`Nc1ccn([C@@H]2O[C@H](COP(=O)(S)O[C@H]3[C@@H](O)[C@H](n4cnc5c(N)ncnc54)O[C@@H]3COP(=O)(S)O[C@H]3[C@@H](O)[C@H](n4ccc5c(=O)[nH]c(N)nc54)O[C@@H]3COP(=O)(S)O[C@H]3[C@@H](O)[C@H](n4ccc(=O)[nH]c4=O)O[C@@H]3COP(=O)(S)O[C@H]3[C@@H](O)[C@H](n4ccc(=O)[nH]c4=O)O[C@@H]3COP(=O)(S)O[C@H]3[C@@H](O)[C@H](n4cnc5c(N)ncnc54)O[C@@H]3COP(=O)(S)O[C@H]3[C@@H](O)[C@H](n4cnc5c(N)ncnc54)O[C@@H]3CO)[C@@H](OP(=O)(S)OC[C@H]3O[C@@H](n4ccc5c(=O)[nH]c(N)nc54)[C@H](O)[C@@H]3OP(=O)(S)OC[C@H]3O[C@@H](n4ccc(N)nc4=O)[C@H](O)[C@@H]3OP(=O)(S)OC[C@H]3O[C@@H](n4ccc(=O)[nH]c4=O)[C@H](O)[C@@H]3OP(=O)(S)OC[C@H]3O[C@@H](n4ccc(=O)[nH]c4=O)[C@H](O)[C@@H]3OP(=O)(S)OCC(O)COP(=O)(S)O[C@H]3[C@@H](O)[C@H](n4ccc(=O)[nH]c4=O)O[C@@H]3COP(=O)(S)O[C@H]3[C@@H](O)[C@H](n4ccc(=O)[nH]c4=O)O[C@@H]3COP(=O)(S)O[C@H]3[C@@H](O)[C@H](n4ccc(N)nc4=O)O[C@@H]3COP(=O)(S)O[C@H]3[C@@H](O)[C@H](n4ccc5c(=O)[nH]c(N)nc54)O[C@@H]3COP(=O)(S)O[C@H]3[C@@H](O)[C@H](n4ccc(N)nc4=O)O[C@@H]3COP(=O)(S)O[C@H]3[C@@H](O)[C@H](n4cnc5c(N)ncnc54)O[C@@H]3COP(=O)(S)O[C@H]3[C@@H](O)[C@H](n4ccc5c(=O)[nH]c(N)nc54)O[C@@H]3COP(=O)(S)O[C@H]3[C@@H](O)[C@H](n4ccc(=O)[nH]c4=O)O[C@@H]3COP(=O)(S)O[C@H]3[C@@H](O)[C@H](n4ccc(=O)[nH]c4=O)O[C@@H]3COP(=O)(S)O[C@H]3[C@@H](O)[C@H](n4cnc5c(N)ncnc54)O[C@@H]3COP(=O)(S)O[C@H]3[C@@H](O)[C@H](n4cnc5c(N)ncnc54)O[C@@H]3CO)[C@H]2O)c(=O)n1` (stereo not given in full) was tested, and the Activity (Homo sapiens [1]) was “Active”, the Activity (PBMC [2]) was “Dose-dependent effect” and the fold change (FC) [3] was 20.9. For the same molecule, the Activity (Homo sapiens [4]) was “Active”, the Activity (PBMC [5]) was “Dose-dependent effect” and the Activity (Homo sapiens [6]) was “Active”. For the same molecule, the Activity (PBMC [7]) was “Dose-dependent effect”, the Activity (PBMC [8]) was 49600 pg/mL and the Activity (PBMC [9]) was “Dose-dependent effect”. The Activity (PBMC [10]) was 149 pg/mL, the Activity (PBMC [11]) was 2230 pg/mL and the Activity (Homo sapiens [12]) was “Active”. For the same molecule, the Activity (PBMC [13]) was 453 pg/mL, the Ratio (Homo sapiens [14]) was 69.7 and the Activity (PBMC [15]) was 5500 pg/mL. The Activity (PBMC [16]) was 104 pg/mL, the Activity (PBMC [17]) was 320 pg/mL and the Activity (Homo sapiens [18]) was “Active”. The Activity (Homo sapiens [19]) was “Active”, the Activity (Mus musculus) was “Active” and the Activity (PBMC [20]) was 117 pg/mL. The Activity (PBMC [21]) was 1750 pg/mL, the Activity (PBMC [22]) was “Dose-dependent effect” and the Activity (Homo sapiens [23]) was “Active”. For the same molecule, the Activity (Homo sapiens [24]) was “Active”.
